High-throughput results from PubChem BioAssay.
GPR7 antag: blocks human GPR7 receptor signaling; P48145; GPR7-expressing cells, fluorescence antagonist assay; inhibition, % at 4.4 µM; 290,000 compounds, 1.1% hits; AID 1861; in the data active means inhibition above about 16%, passing the limit was not always enough;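 further: cells stimulated with the agonist NPW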
OX1R antag-1: human HCRTR1 antagonism | O43613 | AID 434989 | inhibition, % at 5 µM | 330,000 compounds, 0.43% hits | CHO/OX1R cells, Fluo-8 calcium fluorescence, orexin A;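 active means inhibition above its plate's threshold, mean inhibition of all tested compounds on the plate plus 3 SD, cut at about 37% in these data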
Target sequence (O43613 whole entry, looked up): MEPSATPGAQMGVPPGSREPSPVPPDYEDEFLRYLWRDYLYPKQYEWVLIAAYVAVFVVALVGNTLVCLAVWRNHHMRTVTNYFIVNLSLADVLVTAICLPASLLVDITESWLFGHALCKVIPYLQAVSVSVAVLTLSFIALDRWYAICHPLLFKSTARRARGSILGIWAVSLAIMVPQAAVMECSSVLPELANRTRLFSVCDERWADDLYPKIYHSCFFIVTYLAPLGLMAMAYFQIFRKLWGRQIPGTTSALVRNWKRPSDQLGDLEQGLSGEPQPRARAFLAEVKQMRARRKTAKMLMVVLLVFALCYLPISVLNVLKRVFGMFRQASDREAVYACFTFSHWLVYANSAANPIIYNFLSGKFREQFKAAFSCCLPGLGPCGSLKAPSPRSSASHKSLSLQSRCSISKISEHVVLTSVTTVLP
TAAR1 antag: antagonists of human TAAR1. Q96RJ0. CHO RD-HGA16 TAAR1, Fluo-8 calcium fluorescence, antagonist. inhibition, % at 3 µM. 360,000 compounds, 1.5% hits;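 active means inhibition above a per-plate cutoff, the mean inhibition of test compounds on that plate plus 3 SD, cut at about 49% in these data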
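Material: RD-HGA16 CHO cells with stable hTAAR1 and Gα16; Dosing: single nominal final test compound concentration of 3 µM; Schedule: seeding 17-24 h prior, 75-min 37 °C, 30-min RT dye loading; Detection: kinetic Fluo-8 calcium fluorescence measurement; Measure: % inhibition from peak post-agonist over basal fluorescence ratio; Benchmarks: vehicle and agonist controls.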
TAAR1 agonist: human TAAR1 agonism. Q96RJ0. CHO RD-HGA16 TAAR1, Fluo-8 calcium fluorescence; vehicle wells 0%, saturating PEA agonist 100%. activation, % at 3 µM. 360,000 compounds, 0.99% hits. AID 624467;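 active means activation above the mean activation of all test compounds in the run plus 3 SD, cut at about 38% in these data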
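Test system: RD-HGA16 (CHO) cells co-expressing Gα16 and hTAAR1 | Doses: Single dose, 3 µM | Schedule: 17-24 h seeding, 75 min 37 °C dye, 30 min RT | Evaluation: % activation from peak over basal fluorescence ratio, DMSO-to-PEA scaled | Technique: Kinetic Fluo-8 calcium fluorescence | Benchmarks: Low control DMSO, high control PEA (EC100)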
OX1R antag-2: OX1R (human) antagonism | O43613 | OX1R-expressing cells, FRET antagonist read-out | inhibition, % at 6.6 µM | 330,000 compounds, 1.8% hits; in the data active means inhibition mostly above about 38%, no sharp cut-off; inactive means mostly below about 40%
CHO parental Ca: signal in parental CHO cells, OX1R antagonist counter-screen; parental CHO-K1, ATP-induced calcium, Fluo-8 fluorescence; inhibition, % at 5.6 µM; 330,000 compounds, 0.63% hits; AID 463079;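 active means inhibition above that plate's mean sample inhibition plus 3 SD, cut at about 26% in these data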
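Test system: parental CHO cells; detection: calcium-sensitive Fluo-8 fluorescence; evaluation: percent inhibition of calcium signal; also added: ATP as calcium-mobilizing challenge; repeats: one well per compound; control set: ATP-challenged DMSO wells low, unchallenged DMSO wells high; compound: single nominal dose of 5.6 µM per compound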
TAAR1 ag conf: confirmation of human TAAR1 agonists; CHO RD-HGA16 TAAR1, Fluo-8 calcium fluorescence; scaled: DMSO 0%, maximal phenethylamine 100%; shares compounds with TAAR1 agonist; activation, % at 3 µM; 2,400 compounds, 82% hits;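 active means activation above a cutoff set at the run's mean compound activation plus 3 SD, cut at about 39% in these data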
Ga16 nonsel ag: counter-screen for TAAR1 agonists: nonselective agonists in parental cells | CHO-Ga16 parental, Fluo-8 calcium fluorescence; normalized to maximal ATP response, DMSO zero | activation, % at 3 µM | shares compounds with TAAR1 agonist | 2,400 compounds, 50% hits;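 active means activation above the run cutoff, the mean activation over all tested wells plus 3 SD, cut at about 12% in these data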
TAAR1 desensitize: TAAR1 response desensitization, agonist counter-screen; CHO RD-HGA16 hTAAR1, Fluo-8 calcium, beta-PEA response inhibition; inhibition, % at 3 µM; shares compounds with TAAR1 agonist; 2,400 compounds, 46% hits;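 active means inhibition above the run cutoff, the mean inhibition of all test compounds plus 3 SD, cut at about 49% in these data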;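 further: beta-PEA stimulus applied at its EC80; loss of beta-PEA calcium signal after compound pretreatment read as receptor desensitization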
Ga16 antag count: nonselective Ga16 antagonist in TAAR1 agonist counter-screen | shares compounds with TAAR1 agonist | CHO-Ga16 ATP-induced calcium, Fluo-8 fluorescence | inhibition, % at 3 µM | 2,400 compounds, 39% hits | AID 651952;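 active means inhibition above the plate's mean compound inhibition plus 3 SD, computed per plate, cut at about 22% in these data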
A number is an active result; - = inactive; . = not tested or not shown. A selection: hits, their analogues and other compounds. The true share with any hit is near 4.5%.

SMILES	GPR7 antag	OX1R antag-1	TAAR1 antag	TAAR1 agonist	OX1R antag-2	CHO parental Ca	TAAR1 ag conf	Ga16 nonsel ag	TAAR1 desensitize	Ga16 antag count
COc1ccc(C2=NOC(Cn3nc(-c4ccccc4)cc3C(=O)NCc3cccc(Br)c3)C2)cc1 (stereo not drawn)	.	-	-	-	-	-	.	.	.	.
O=[N+]([O-])c1ccc2c(c1)ncn2-c1ccccc1	-	-	-	-	-	-	.	.	.	.
O=C(NCCc1ccccc1)c1ccc([N+](=O)[O-])cc1	-	-	-	56	-	-	97	-	57	-
CC(C)NC[C@H](O)COc1ccc(CC(N)=O)cc1	.	-	-	-	-	-	.	.	.	.
O=C(NCCc1ccccn1)C1CCN(S(=O)(=O)c2ccc3ccccc3c2)CC1	-	-	-	-	-	-	.	.	.	.
COC(=O)CC1(CC(N)=O)SCCS1	.	.	-	-	.	.	.	.	.	.
CCc1ccccc1NS(=O)(=O)c1ccc2c(c1)C(C)(C)C(=O)N2C	-	-	-	-	-	-	.	.	.	.
C[C@@H]1OC(C2CCCCC2)N(C)[C@H]2C[C@H]3c4[nH]c5c(-c6ccccc6)cccc5c4CCN3C(=O)[C@@H]12 (stereo partly drawn)	.	.	-	-	.	.	.	.	.	.
Nc1ccn([C@@H]2O[C@H](C(=O)N3CCN(C(=O)C(F)(F)F)CC3)[C@@H](O)[C@H]2O)c(=O)n1	.	.	-	-	.	.	.	.	.	.
Cc1cccc(-n2nc3c(c2NC(=O)c2ccc(Br)o2)CSC3)c1	-	-	-	-	-	-	.	.	.	.
O=C(CNC(=O)c1cccc(Cl)c1)N/N=C/C=C/c1ccccc1	-	-	-	46	-	-	77	15	67	-
CCCOc1ccc(-c2c(C(=O)N/N=C(\C)c3cccs3)nnn2-c2nonc2N)cc1	-	-	-	53	-	-	56	22	-	-
CN1c2ccccc2C(O)=C(C(=S)Nc2ccccc2)S1(=O)=O	-	-	-	-	-	-	.	.	.	.
O=C(O)c1ccc(N/N=C/C=C/c2ccccc2)cc1	-	-	-	57	-	-	-	12	-	-
Cc1ccc(-n2nnc3c(=O)n(CC(=O)NCc4ccccc4)cnc32)cc1	-	-	-	42.3	-	42.1	-	-	-	-
COc1cccc(/C=N\NC(=O)C2C(=O)NCC2c2ccccc2)c1O (stereo not drawn)	-	-	-	-	-	-	.	.	.	.
OC[C@@H]1CN(Cc2ccc3c(c2)OCO3)C[C@H](n2cnc3c(N4CCOCC4)ncnc32)O1	.	.	-	-	.	.	.	.	.	.
COc1ccc(C(=O)c2c(C(F)(F)F)oc3c2C(=O)c2ccccc2C3=O)cc1	-	-	.	.	-	-	.	.	.	.
CC(C)Oc1ccc(C(CCNCc2ccc(O)cc2)c2ccccc2)cc1 (stereo not drawn)	-	.	-	70	.	.	57	29	-	35
Cc1ccc(CCNC(=O)C2CCN(S(=O)(=O)c3cccc4nsnc34)CC2)cc1	-	-	56	77	-	-	-	-	-	-
Cc1cc(OCC(=O)Nc2ccc3oc(-c4ccncc4)nc3c2)ccc1Cl	-	-	-	-	-	-	.	.	.	.
CC1CCCN(c2c([N+](=O)[O-])c(=O)oc3ccccc23)C1 (stereo not drawn)	-	-	.	.	-	-	.	-	.	-
CC1(C)N=C(N)NC(Nc2ccccc2)=N1	-	-	-	-	-	-	.	.	.	.
CCOc1ccc(NS(=O)(=O)c2ccc(C(=O)N3CCCC(C)C3)cc2)cc1 (stereo not drawn)	.	36	79	114	-	52	121	80	84	55
